Laboratory results as given in ChEMBL document CHEMBL5532647, “Design, synthesis, ADME and biological evaluation of benzylpiperidine and benzylpiperazine derivatives as novel reversible monoacylglycerol lipase (MAGL) inhibitors” (Eur J Med Chem, 2024).
Values after ≈ are worked out from the molar mass of the structure shown. Active and inactive are the calls of the source. No cut-off for these calls is given here.

Assays:
[1] = molecular target: T1, Monoglyceride lipase (Homo sapiens, UniProt Q99685); assay: Inhibition of human recombinant MAGL using 4-nitrophenylacetate as substrate incubated for 30 mins by microplate reader analysis
T1 sequence (Q99685 whole entry): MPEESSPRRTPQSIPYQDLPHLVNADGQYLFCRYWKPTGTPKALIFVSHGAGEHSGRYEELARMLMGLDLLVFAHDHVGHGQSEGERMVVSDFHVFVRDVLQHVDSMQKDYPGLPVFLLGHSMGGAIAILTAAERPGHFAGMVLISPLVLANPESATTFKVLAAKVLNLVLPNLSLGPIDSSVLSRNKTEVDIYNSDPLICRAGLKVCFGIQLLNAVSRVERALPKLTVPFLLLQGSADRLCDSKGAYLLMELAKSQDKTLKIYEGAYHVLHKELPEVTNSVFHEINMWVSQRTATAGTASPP

[2] = molecular target: T2, Monoacylglycerol lipase ABHD6 (Mus musculus) (UniProt Q8R2Y0); assay: Displacement of TAMRA-FP from mouse brain ABHD6 at 10 uM incubated with compound for 5 mins followed by ABPP assay; assay type: tissue-based
T2 sequence (whole entry): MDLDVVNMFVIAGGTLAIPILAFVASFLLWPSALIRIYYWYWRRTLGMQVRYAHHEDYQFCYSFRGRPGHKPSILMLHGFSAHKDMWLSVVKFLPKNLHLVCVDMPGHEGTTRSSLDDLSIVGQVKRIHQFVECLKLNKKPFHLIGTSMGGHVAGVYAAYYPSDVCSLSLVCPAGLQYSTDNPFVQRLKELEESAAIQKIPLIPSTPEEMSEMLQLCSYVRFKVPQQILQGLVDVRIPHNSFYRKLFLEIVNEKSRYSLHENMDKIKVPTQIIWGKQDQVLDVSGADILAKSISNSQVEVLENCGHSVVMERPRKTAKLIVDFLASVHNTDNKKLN
How it was run: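 Mouse brain membranes (2 mg/mL final, in PBS) preincubated 25 min at 25 °C with test compound (10 μM final) or DMSO vehicle. Controls: JZL-184, URB597 4 μM, WWL70 10 μM, THL, MAFP 5 μM. TAMRA-FP 125 nM final added for 5 min at 25 °C. Reaction stopped with Laemmli buffer, 3 min at 25 °C then 10 min at 90 °C. Separation by 10% SDS-PAGE, fluorescence scanning, three independent experiments.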

[3] = molecular target: T3, Monoglyceride lipase (Mus musculus) (UniProt O35678); assay: Displacement of TAMRA-FP from mouse brain MAGL at 1 uM incubated with compound for 5 mins followed by ABPP assay; assay type: tissue-based
T3 sequence (whole entry): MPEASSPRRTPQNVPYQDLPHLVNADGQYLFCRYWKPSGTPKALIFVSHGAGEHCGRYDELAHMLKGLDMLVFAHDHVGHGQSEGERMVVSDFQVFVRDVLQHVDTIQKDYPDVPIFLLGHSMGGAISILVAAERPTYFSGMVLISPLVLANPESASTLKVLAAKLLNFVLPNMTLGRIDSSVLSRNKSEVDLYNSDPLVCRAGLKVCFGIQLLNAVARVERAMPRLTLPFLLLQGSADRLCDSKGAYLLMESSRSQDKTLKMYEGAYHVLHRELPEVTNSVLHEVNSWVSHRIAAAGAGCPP

[4] = Permeability of the compound assessed as membrane retention rate by PAMPA method; assay type: ADME
How it was run: (§1)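 Donor solution made from 1 mM DMSO stock diluted in 25 mM phosphate buffer pH 7.4 to 500 μM final. Filter coated with 1% (w/v) phosphatidylcholine in dodecane. Acceptor was 1:1 v/v DMSO/phosphate buffer. Sandwich incubated 5 h at room temperature. Compound in donor and acceptor wells quantified by UV/LC-MS.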

[5] = Thermodynamic aqueous solubility of the compound by LC-MS/MS analysis; assay type: physicochemical; conditions: read-out: Therm_solubility
How it was run: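 Solid compound (1 mg) shaken overnight in 1 mL distilled water at room temperature. Suspension passed through a 0.45 μm nylon filter. Dissolved compound quantified in triplicate by UV/LC-MS or LC-MS/MS against a calibration curve of compound in methanol.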

[6] = Metabolic stability in human liver microsome in presence of NADPH-regenerating system by UV/LC-MS analysis; assay type: ADME; conditions: microsomes
How it was run: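 Compound incubated 1 h at 37 °C with human liver microsomes (0.2 mg/mL) and an NADPH-regenerating system (NADPH 0.2 mM, NADP+ 1 mM, glucose-6-phosphate 4 mM, G6PDH 4 unit/mL, MgCl2 48 mM) in 25 mM phosphate buffer pH 7.4. Quenched with acetonitrile, then centrifuged. Parent and metabolites measured by UV/LC-MS. Percent unmetabolized obtained against reference solutions; three independent experiments.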

[7] = Stability in human plasma measured after 24 hrs by UV/LC-MS analysis; assay type: ADME, cell-free; conditions: read-out: Stability
How it was run: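 Compound (2 mM) incubated at 37 °C in pooled human plasma (55.7 mg protein/mL) with HEPES 25 mM, NaCl 140 mM, pH 7.4. Samples taken at 0–24 h and precipitated with cold acetonitrile. After centrifugation, supernatant analysed by UV/LC-MS. Three independent experiments.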

[8] = Apparent permeability of the compound by PAMPA method; assay type: ADME; how it was run: as §1

O=C(c1cc(O)cc(Sc2ccccc2)c1)N1CCC(Cc2cccc(Sc3cc(C(F)(F)F)ccn3)c2)CC1
IC50 [1]: 44.8 nM

CN(Cc1cccc(-c2ccncc2)c1)C(=O)Oc1ccc(-c2ccc(C(N)=O)cc2)cc1
Activity [2]: Active

COc1ccc(Sc2cc(C(F)(F)F)ccn2)cc1CC1CCN(C(=O)c2cccc(O)c2)CC1
IC50 [1]: 49.1 nM

O=C(Oc1ccc([N+](=O)[O-])cc1)N1CCC(C(O)(c2ccc3c(c2)OCO3)c2ccc3c(c2)OCO3)CC1
Activity [3]: Active

O=C(c1cccc(O)c1)N1CCC(Cc2ccc(O)c(Sc3cc(C(F)(F)F)ccn3)c2)CC1
IC50 [1]: 61.2 nM

O=C(c1cccc(O)c1)N1CCC(Cc2cc(Sc3cc(C(F)(F)F)ccn3)ccc2F)CC1
IC50 [1]: 22.5 nM

O=C(c1cccc(O)c1)N1CCC(Cc2cccc(Sc3ccc(C(F)(F)F)cn3)c2)CC1
IC50 [1]: 40.4 nM

O=C(c1cccc(O)c1)N1CCC(Cc2cccc(Sc3ncccc3C(F)(F)F)c2)CC1
IC50 [1]: 7.1 nM

O=C(c1cccc(O)c1)N1CCC(Cc2cc(Sc3cc(C(F)(F)F)ccn3)ccc2O)CC1
IC50 [1]: 20.8 nM

O=C(c1ccc(Sc2cccc(C(F)(F)F)c2)cc1)C1CCN(C(=O)c2cc(O)ccc2F)CC1
R% [4]: 47% | solubility thermodynamic [5]: 0.129 ng/mL (≈ 0.256 nM) | Stability [6]: 90.71% | remaining at 24 h [7]: > 99% | Papp [8]: 1.83 ×10⁻⁶ cm/s

O=C(Nc1ccc(C(=O)N2CCC(Cc3cccc(Sc4cc(C(F)(F)F)ccn4)c3)CC2)cc1O)c1ccccc1
IC50 [1]: > 1000 nM

O=C(c1cc(O)ccc1Sc1ccccc1)N1CCC(Cc2cccc(Sc3cc(C(F)(F)F)ccn3)c2)CC1
IC50 [1]: 32.3 nM

O=C(c1ccc(Sc2ccccc2)c(O)c1)N1CCC(Cc2cccc(Sc3cc(C(F)(F)F)ccn3)c2)CC1
IC50 [1]: 242 nM

O=C(Nc1ccc(O)cc1C(=O)N1CCC(Cc2cccc(Sc3cc(C(F)(F)F)ccn3)c2)CC1)c1ccccc1
IC50 [1]: 112 nM

O=C(Nc1cc(O)cc(C(=O)N2CCC(Cc3cccc(Sc4cc(C(F)(F)F)ccn4)c3)CC2)c1)c1ccccc1
IC50 [1]: 149 nM

O=C(c1cccc(O)c1)N1CCC(Cc2cccc(Sc3cccc(C(F)(F)F)n3)c2)CC1
IC50 [1]: 13.2 nM

COc1ccc(CC2CCN(C(=O)c3cccc(O)c3)CC2)cc1Sc1cc(C(F)(F)F)ccn1
IC50 [1]: 14.4 nM
